Measurements from ChEMBL document CHEMBL3872223, “Synthetic, enzyme kinetic, and protein crystallographic studies of C-β-d-glucopyranosyl pyrroles and imidazoles reveal and explain low nanomolar inhibition of human liver glycogen phosphorylase” (Eur J Med Chem, 2016).
Activity calls are given as the source filed them. No cut-off for these calls is given here.

How the values were obtained:
[1] = target: T1, Glycogen phosphorylase, muscle form (Oryctolagus cuniculus, UniProt P00489); assay: Competitive inhibition of rabbit muscle glycogen phosphorylase-a assessed as release of inorganic phosphate using varying levels of glucose-1-phosphate and constant concentration of AMP and glycogen measured after 1 min by Dixon plot method
T1 sequence (P00489 whole entry): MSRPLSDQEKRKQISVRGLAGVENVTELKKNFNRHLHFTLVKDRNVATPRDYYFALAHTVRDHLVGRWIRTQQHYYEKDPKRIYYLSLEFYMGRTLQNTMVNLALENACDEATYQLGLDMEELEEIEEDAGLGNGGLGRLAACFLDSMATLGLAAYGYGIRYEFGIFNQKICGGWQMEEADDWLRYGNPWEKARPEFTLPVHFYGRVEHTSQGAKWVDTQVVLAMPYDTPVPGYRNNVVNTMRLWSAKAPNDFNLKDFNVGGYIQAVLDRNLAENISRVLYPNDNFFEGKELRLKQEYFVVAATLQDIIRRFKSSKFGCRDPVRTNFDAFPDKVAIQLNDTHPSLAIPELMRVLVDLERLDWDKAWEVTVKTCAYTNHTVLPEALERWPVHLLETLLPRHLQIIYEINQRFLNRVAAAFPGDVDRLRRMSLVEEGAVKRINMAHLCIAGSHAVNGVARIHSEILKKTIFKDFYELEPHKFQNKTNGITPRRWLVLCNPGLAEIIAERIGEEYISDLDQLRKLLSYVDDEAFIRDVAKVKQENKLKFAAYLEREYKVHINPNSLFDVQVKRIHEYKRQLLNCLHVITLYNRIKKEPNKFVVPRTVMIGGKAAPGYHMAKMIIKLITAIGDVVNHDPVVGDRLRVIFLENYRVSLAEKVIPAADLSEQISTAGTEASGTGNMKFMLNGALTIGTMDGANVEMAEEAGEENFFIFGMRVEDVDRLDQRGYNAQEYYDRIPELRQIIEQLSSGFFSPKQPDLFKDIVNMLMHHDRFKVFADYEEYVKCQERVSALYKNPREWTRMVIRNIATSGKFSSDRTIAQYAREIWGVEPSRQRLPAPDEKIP
In short: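 Rabbit muscle GPa was made by phosphorylating rmGPb with a truncated catalytic γ subunit of rabbit muscle phosphorylase kinase. It was assayed in 30 mM imidazole/HCl pH 6.8 containing 60 mM KCl, 0.6 mM EDTA, 0.6 mM DTT and 0.2% w/v glycogen, with Glc-1-P and inhibitor both varied. Initial velocities were calculated from pseudo-first order rate constants.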

[2] = target: T2, Glycogen phosphorylase, liver form (Homo sapiens, UniProt P06737); assay: (§1) Competitive inhibition of His6-tagged human liver glycogen phosphorylase-a expressed in Escherichia coli BL21 Gold (DE3) assessed as release of inorganic phosphate using varying levels of glucose-1-phosphate and constant concentration of AMP and glycogen measured after 1 min by Dixon plot method
T2 sequence (P06737 whole entry): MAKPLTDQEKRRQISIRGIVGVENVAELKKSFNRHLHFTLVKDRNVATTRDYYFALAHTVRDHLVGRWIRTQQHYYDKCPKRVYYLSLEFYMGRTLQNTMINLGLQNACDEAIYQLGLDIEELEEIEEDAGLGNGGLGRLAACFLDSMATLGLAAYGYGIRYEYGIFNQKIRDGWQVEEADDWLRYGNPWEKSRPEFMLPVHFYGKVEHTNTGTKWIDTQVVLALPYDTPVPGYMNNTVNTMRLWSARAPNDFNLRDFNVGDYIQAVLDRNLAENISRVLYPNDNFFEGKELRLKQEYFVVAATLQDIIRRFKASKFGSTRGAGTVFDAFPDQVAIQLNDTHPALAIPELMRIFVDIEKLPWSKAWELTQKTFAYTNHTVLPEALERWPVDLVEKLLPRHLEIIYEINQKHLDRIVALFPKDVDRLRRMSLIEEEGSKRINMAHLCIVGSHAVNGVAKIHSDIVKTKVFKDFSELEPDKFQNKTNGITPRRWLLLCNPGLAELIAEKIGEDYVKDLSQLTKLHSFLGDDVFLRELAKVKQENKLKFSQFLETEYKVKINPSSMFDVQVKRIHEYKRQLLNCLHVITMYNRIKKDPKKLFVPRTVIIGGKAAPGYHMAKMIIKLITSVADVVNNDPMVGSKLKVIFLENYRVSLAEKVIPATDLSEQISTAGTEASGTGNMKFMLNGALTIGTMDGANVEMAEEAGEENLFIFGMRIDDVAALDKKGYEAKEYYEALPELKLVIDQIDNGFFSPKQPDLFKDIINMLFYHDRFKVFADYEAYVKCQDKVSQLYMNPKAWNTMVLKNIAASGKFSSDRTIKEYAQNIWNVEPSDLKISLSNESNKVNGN

[3] = target: T3, Glycogen phosphorylase, liver form (Homo sapiens) (UniProt P06737); assay: as §1, with “Lineweaver-Burk” for “Dixon”; type: tissue-based
T3 sequence (whole entry): T2 sequence (P06737 whole entry)

[4] = target: T1, Glycogen phosphorylase, muscle form; assay: Competitive inhibition of rabbit muscle glycogen phosphorylase-b in presence of varying glucose-1-phosphate levels and AMP
[5] = target: T1, Glycogen phosphorylase, muscle form; assay: Inhibition of rabbit muscle glycogen phosphorylase-b assessed as release of inorganic phosphate from glucose-1-phosphate in presence of AMP and glycogen
In short: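 Isolated rabbit skeletal muscle GPb was assayed in 30 mM imidazole/HCl pH 6.8 with 60 mM KCl, 0.6 mM EDTA and 0.6 mM DTT. […] Initial velocities were derived from pseudo-first order rate constants.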

Compound | Ki [1] | Ki [2] | inhibition [3] | Ki [4] | IC50 [5]
OC[C@H]1O[C@@H](c2nc(-c3ccc4ccccc4c3)c[nH]2)[C@H](O)[C@@H](O)[C@@H]1O | 0.065 µM | 0.026 µM | Active | – | –
O=C1CNC(=S)N1 [THIOHYDANTOIN] | – | – | – | 5.1 µM | –
OC[C@H]1O[C@@H](c2cc3ccccc3[nH]2)[C@H](O)[C@@H](O)[C@@H]1O | – | – | – | – | 625 µM
OC[C@H]1O[C@@H](c2nc(-c3ccccc3)c[nH]2)[C@H](O)[C@@H](O)[C@@H]1O | 0.226 µM | 0.156 µM | Active | – | –
OC[C@H]1O[C@H](O)[C@H](O)[C@@H](O)[C@@H]1O | – | 4280 µM | – | – | –
